Laboratory results: ChEMBL document CHEMBL1154878, “Discovery of benzhydrylpiperazine derivatives as CB1 receptor inverse agonists via privileged structure-based approach” (Eur J Med Chem, 2010)
Calls of active or inactive are those of the source. No cut-off for these calls is given here.

What was measured:
[1] = molecular target: T1, Cannabinoid receptor 1 (Homo sapiens, UniProt P21554); assay type: functional, cell-based, CHO
[2] = molecular target: Cannabinoid receptor 2 (Homo sapiens, UniProt P34972); assay: Displacement of [3H]CP-55940 from human recombinant cannabinoid CB2 receptor expressed in CHO cells after 3 hrs by liquid scintillation counting; assay type: cell-based
Sequence of Cannabinoid receptor 2 (P34972 whole entry): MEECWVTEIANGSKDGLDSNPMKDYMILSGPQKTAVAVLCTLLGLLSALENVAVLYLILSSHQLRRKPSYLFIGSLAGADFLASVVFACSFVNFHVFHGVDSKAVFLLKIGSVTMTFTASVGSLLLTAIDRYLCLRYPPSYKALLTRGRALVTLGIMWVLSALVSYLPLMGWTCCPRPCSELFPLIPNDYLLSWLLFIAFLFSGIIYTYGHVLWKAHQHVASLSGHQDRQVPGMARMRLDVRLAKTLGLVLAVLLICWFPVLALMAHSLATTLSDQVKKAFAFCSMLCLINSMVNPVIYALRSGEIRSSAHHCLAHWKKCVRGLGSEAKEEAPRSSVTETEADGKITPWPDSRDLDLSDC

[3] = molecular target: T1, Cannabinoid receptor 1; assay: biochemical; assay type: cell-based, CHO
[4] = system: Rattus norvegicus; assay: Antiobesity activity in diet-induced obese Sprague-Dawley rat assessed as reduction in food intake at 10 mg/kg, po after 3 hrs; assay type: functional; set-up: scale not given: the % may be the effect or the level left
Summary of the method: (§1)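 Male DIO Sprague-Dawley rats (HFD from weaning), randomized n = 14/group, individually caged. Single oral dose 10 mg/kg in 0.5% carboxymethyl cellulose (2 mL/kg) 1 h before dark onset. Preweighed pelleted food reweighed at 3 h and overnight (18 h) postdose for cumulative intake vs vehicle.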

[5] = molecular target: T1, Cannabinoid receptor 1; assay: Inverse agonist activity at human cannabinoid CB1 receptor expressed in CHO cells assessed as inhibition of forskolin-stimulated cAMP accumulation after 60 mins; assay type: functional, cell-based
[6] = system: Rattus norvegicus; assay: Antiobesity activity in diet-induced obese Sprague-Dawley rat assessed as reduction in final body weight gain at 10 mg/kg, po SID after 12 days; assay type: functional, organism-based; set-up: dose 10 mg/kg
Summary of the method: (§2)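 Male DIO rats (HFD from weaning, 60% kcal fat; used at 12-16 weeks, conditioned to water gavage 5 days), individually caged, n = 11-12/group. Oral gavage 10 mg/kg daily for 12 days, 1 h before dark cycle, in 0.5% carboxymethyl cellulose/water (2 mL/kg) vs vehicle. Food intake and body weight recorded daily; Student's t-test.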

[7] = Plasma half life in Sprague-Dawley rat at 10 mg/kg, po; assay type: ADME, organism-based; set-up: dose 10 mg/kg, route oral
Summary of the method: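 Male Sprague–Dawley rats fasted overnight, single oral dose 10 mg/kg. Blood collected at various time points into lithium heparin, plasma stored at -20 °C, extracted by protein precipitation and quantified by LC/MS/MS; n = 5 rats/group.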

[8] = system: Rattus norvegicus; assay: Antiobesity activity in diet-induced obese Sprague-Dawley rat assessed as body weight progression at 10 mg/kg, po SID up to 12 days; assay type: functional, organism-based; set-up: dose 10 mg/kg
Summary of the method: as §2

[9] = system: Rattus norvegicus; assay: Antiobesity activity in diet-induced obese Sprague-Dawley rat assessed as reduction in food intake at 10 mg/kg, po after 18 hrs; assay type: functional; set-up: scale not given: the % may be the effect or the level left
Summary of the method: as §1

T1 sequence (P21554 whole entry): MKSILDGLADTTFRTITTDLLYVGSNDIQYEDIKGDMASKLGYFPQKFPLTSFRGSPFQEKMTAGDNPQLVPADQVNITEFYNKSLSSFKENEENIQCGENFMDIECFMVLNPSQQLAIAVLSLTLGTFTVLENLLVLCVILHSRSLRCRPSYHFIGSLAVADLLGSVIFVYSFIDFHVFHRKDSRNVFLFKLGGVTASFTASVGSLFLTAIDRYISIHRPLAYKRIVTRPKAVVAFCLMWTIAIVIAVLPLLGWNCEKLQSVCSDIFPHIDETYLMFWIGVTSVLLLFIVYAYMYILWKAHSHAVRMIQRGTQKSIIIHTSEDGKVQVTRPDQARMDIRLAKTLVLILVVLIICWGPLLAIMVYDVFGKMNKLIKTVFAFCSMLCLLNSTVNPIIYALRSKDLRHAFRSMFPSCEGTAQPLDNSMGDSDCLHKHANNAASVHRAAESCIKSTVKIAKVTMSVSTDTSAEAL

Row | Compound | IC50 [1] [nM] | Ki [2] [nM] | Ki [3] [nM] | other results
1 | COc1ccc(C(c2ccc(Cl)cc2Cl)N2CCN(C(=O)NC3CCCCC3)CC2)cc1 (centres undefined) | 82 | 290 | 2.6 | 
2 | O=C(NC1CCCCC1)N1CCN(C(c2ccccc2)c2ccc(Cl)cc2F)CC1 (centres undefined) | 124 | 526 | 3.1 | 
3 | O=C(C1CCCCC1)N1CCN(C(c2ccccc2)c2ccc(Cl)cc2Cl)CC1 (centres undefined) | 9.3 | 2930 | 5.8 | 
4 | O=C(NC1CCCCC1)N1CCN(C(c2ccc(Cl)cc2)c2ccc(Cl)cc2Cl)CC1 (centres undefined) | 19 | 26 | 0.23 | 
5 | Cc1ccc(C(c2ccc(Cl)cc2Cl)N2CCN(C(=O)NC3CCCCC3)CC2)cc1 (centres undefined) | 2.7 | 329 | 0.15 | Activity [4]: 39%; EC50 [5]: 0.87 nM; Activity [6]: Active; half-life [7]: 2.4 h; Activity [8]: Active; Activity [9]: 22%
6 | S=C(NC1CCCCC1)N1CCN(C(c2ccccc2)c2ccccc2)CC1 |  | 1870 | 106 | 
7 | CCCCNC(=O)N1CCN(C(c2ccccc2)c2ccc(Cl)cc2Cl)CC1 (centres undefined) |  | 918 |  | 
8 | O=C(NC1CCCCC1)N1CCN(C(c2ccccc2)c2ccc(Br)cc2F)CC1 (centres undefined) | 87 | 322 | 1.8 | 
9 | O=C(N1CCCCC1)N1CCN(C(c2ccccc2)c2ccc(Cl)cc2Cl)CC1 (centres undefined) | > 10000 | 987 | 56 | 
10 | O=C(NN1CCCCC1)N1CCN(C(c2ccccc2)c2ccc(Cl)cc2Cl)CC1 (centres undefined) | 4.7 | 1040 | 1.2 | 
11 | O=C(NC1CCCCC1)N1CCN(C(c2ccccc2)c2ccccc2)CC1 |  | 2410 | 52 | 
12 | O=C(N1CCN(C(c2ccccc2)c2ccc(Cl)cc2Cl)CC1)C12CC3CC(CC(C3)C1)C2 (centres undefined) | 288 | 25 | 5.9 | 
13 | Cc1ccc(C(c2ccc(Cl)cc2Cl)N2CCN(C(=O)NN3CCCCC3)CC2)cc1 (centres undefined) | 15 | 317 | 3 | 
14 | S=C(NC1CCCCC1)N1CCN(C(c2ccccc2)c2ccc(Cl)cc2Cl)CC1 (centres undefined) | 18 | 673 | 0.2 | 
15 | O=C(NC1CCCCC1)N1CCN(C(c2ccccc2)c2ccc(Cl)c(Cl)c2)CC1 (centres undefined) | 462 | 356 | 60 | 
16 | O=C(C1CCCC1)N1CCN(C(c2ccccc2)c2ccc(Cl)cc2Cl)CC1 (centres undefined) | 403 | 4880 | 732 | 
17 | O=C(NC1CCCCC1)N1CCN(C(c2ccccc2)c2ccc(F)cc2Cl)CC1 (centres undefined) | 68 | 1300 | 8.1 | 
18 | CCCCNC(=O)N1CCN(C(c2ccccc2)c2ccccc2)CC1 |  | 2830 | 239 | 
19 | O=C(C1CCCCC1)N1CCN(C(c2ccccc2)c2ccccc2)CC1 |  | 3050 | 164 | 
20 | O=C(NC1CCCCC1)N1CCN(C(c2ccccc2)c2cc(Cl)ccc2Cl)CC1 (centres undefined) | 43 | 899 | 5.9 | 
21 | O=C(NC1CCCCC1)N1CCN(C(c2cccc(Cl)c2)c2ccc(Cl)cc2Cl)CC1 (centres undefined) | 161 | 407 | 2.3 | 
22 | O=C(N1CCOCC1)N1CCN(C(c2ccccc2)c2ccc(Cl)cc2Cl)CC1 (centres undefined) | > 10000 | 618 | 111 | 
23 | O=C(NC1CCCCC1)N1CCN(C(c2ccc(Oc3ccccc3)cc2)c2ccc(Cl)cc2Cl)CC1 (centres undefined) | 34 | 52 | 1.1 | 
24 | O=C(C1CCC1)N1CCN(C(c2ccccc2)c2ccc(Cl)cc2Cl)CC1 (centres undefined) | > 10000 | 2120 | 291 | 
25 | O=C(NC1CCCCC1)N1CCN(C(c2ccccc2)c2ccc(Cl)cc2Cl)CC1 (centres undefined) | 9.2 | 432 | 1.6 | 
26 | O=C(NC1CCCCC1)N1CCN(C(c2ccccc2)c2c(Cl)cccc2Cl)CC1 (centres undefined) | 55 | 831 | 2.2 | 
27 | O=C(NC1CCCCC1)N1CCN(C(c2ccc(F)cc2)c2ccc(Cl)cc2Cl)CC1 (centres undefined) | 8.1 | 159 | 2.5 | 
28 | O=C(NC1CCCCC1)N1CCN(C(c2ccc(C(F)(F)F)cc2)c2ccc(Cl)cc2Cl)CC1 (centres undefined) | 57 | 274 | 1.2 | 
